Data on six molecules can be found in ChEMBL document CHEMBL1129409, “5-HT1D receptor agonist properties of novel 2-[5-[[(trifluoromethyl)sulfonyl]oxy]indolyl]ethylamines and their use as synthetic intermediates” (J Med Chem, 1996).

SMILES strings stand for the structures.

A short description of series [1]: Distribution coefficient (LogD) of compound reported. Format: physicochemical. Particulars: octanol/water. A digest of the protocol:
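log D calculated with Pallas version 1.2.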

The target of series [2] is T1, 5-hydroxytryptamine receptor 1D (Homo sapiens, UniProt P28221). Nature of the series: Displacement of [3H]-5-HT from human 5-hydroxytryptamine 1D receptor alpha expressed in HEK 293 cells. Format: cell-based, HEK293. In short, it runs like this: (§1)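 HEK 293 microsomal membranes expressing human 5-HT1Dα or 5-HT1Dβ, in 50 mM Tris-HCl buffer with 4 mM CaCl2, 0.1% ascorbic acid, pargyline and leupeptine. [3H]-5-HT (final 0.01-150 nM) incubated with membranes and displacer for 30 min at 25 °C. Glass-fibre filtration, then scintillation counting. Nonspecific binding taken with 10^-5 M 5-HT. Nonlinear least-squares fitting (EBDA/LIGAND); mean ± SEM, n=3.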
For orientation: Displacement assays read how much labelled ligand stays bound in the presence of the test substance.
Target sequence in this assay (P28221 whole entry): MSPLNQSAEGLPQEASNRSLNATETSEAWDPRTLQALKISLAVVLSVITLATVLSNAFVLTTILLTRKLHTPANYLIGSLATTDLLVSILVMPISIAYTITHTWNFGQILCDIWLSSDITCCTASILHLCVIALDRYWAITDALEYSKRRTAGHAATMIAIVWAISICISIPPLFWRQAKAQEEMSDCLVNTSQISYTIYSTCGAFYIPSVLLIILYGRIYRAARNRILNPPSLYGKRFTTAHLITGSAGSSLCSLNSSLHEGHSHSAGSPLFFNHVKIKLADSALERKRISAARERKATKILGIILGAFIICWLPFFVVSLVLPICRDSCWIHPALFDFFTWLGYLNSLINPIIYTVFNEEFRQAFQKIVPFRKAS

Series [3] addresses T1, 5-hydroxytryptamine receptor 1D. Nature of the series: (§2) Compound was tested for binding affinity against cloned human 5-hydroxytryptamine 1D receptor alpha expressed in CHO-K1 cells. Format: cell-based. A digest of the protocol:
(§3)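 CHO cell membranes expressing cloned human 5-HT1A, 5-HT1Dα or 5-HT1Dβ receptors, or rat D2 receptors (20-60 µg protein). Radioligands: [3H]-8-OH-DPAT (5-HT1A), [3H]-5-HT (5-HT1D), [3H]U-86170 (D2). Buffers at pH 7.4: 50 mM Tris/5 mM MgCl2 (5-HT1A); the same with 0.1% ascorbic acid (5-HT1D); 20 mM HEPES/10 mM MgSO4 (D2). Nonspecific binding defined with lisuride, serotonin and haloperidol respectively. 11 concentrations in duplicate, 1 h at room temperature (5-HT1D protected from light), filtration.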

The test system of series [4] is Cavia porcellus. Description: Effect of 25 (umol/kg, sc) compound on guinea pig rectal temperature (Hypothermia). Format: functional. A digest of the protocol: (§4)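 Male guinea pigs housed individually at least 1 h before testing, groups of five. Compound given sc in 0.25% methylcellulose (equimolar citric acid for free bases), 5 mL/kg. Rectal probe inserted 3-4 cm; temperature read before dosing and at 60 min. Reported as change from the 0 min value, mean ± SEM (n=4-5).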

The target in series [5] is D(2) dopamine receptor (Rattus norvegicus, UniProt P61169). Description: Binding affinity for rat dopamine D2 receptor expressed in CHO-K1 cells. Format: cell-based. In short, it runs like this: as §3
D(2) dopamine receptor, sequence (P61169 whole entry): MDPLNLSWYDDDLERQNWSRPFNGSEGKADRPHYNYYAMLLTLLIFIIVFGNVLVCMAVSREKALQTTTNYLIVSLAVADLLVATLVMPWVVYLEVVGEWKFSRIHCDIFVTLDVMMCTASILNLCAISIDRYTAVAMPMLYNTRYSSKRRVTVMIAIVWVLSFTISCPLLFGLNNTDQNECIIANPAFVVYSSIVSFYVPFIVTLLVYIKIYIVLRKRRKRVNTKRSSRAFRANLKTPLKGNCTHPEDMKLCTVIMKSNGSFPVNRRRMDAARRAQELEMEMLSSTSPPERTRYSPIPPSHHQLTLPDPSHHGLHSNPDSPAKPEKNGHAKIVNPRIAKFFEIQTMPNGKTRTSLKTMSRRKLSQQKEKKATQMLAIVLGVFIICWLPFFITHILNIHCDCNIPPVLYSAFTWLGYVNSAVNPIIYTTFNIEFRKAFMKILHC
Series [6] deals with Cavia porcellus. Nature of the series: The level of 5-HIAA (hypothalamus) measured by means of HPCL with electrochemical detection methods at 25 (umol/kg, sc). In kind it is functional. A digest of the protocol: (§5)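 Male Dunkin-Hartley guinea pigs dosed sc in 0.25% methylcellulose (citric acid added for free bases), 5 mL/kg. Decapitated 60 min after dosing; prefrontal cortex and hypothalamus dissected on ice and stored at -80 °C. 5-HT and 5-HIAA measured by HPLC-electrochemical detection. Expressed as % of vehicle controls, mean ± SEM (n=4-5); ANOVA with Fisher's PLSD.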

Series [7] relates to Cavia porcellus. Nature of the series: The level of 5-HT (hypothalamus) measured by means of HPCL with electrochemical detection methods at 25 (umol/kg, sc). Format: functional. In short, it runs like this: as §5
Series [8] relates to Cavia porcellus. Description: The level of 5-HIAA (prefrontal cortex) measured by means of HPCL with electrochemical detection methods at 25 (umol/kg, sc). Format: functional. A digest of the protocol:
as §5

In series [9] the test system is Cavia porcellus. Description: The level of 5-HT (prefrontal cortex) measured by means of HPCL with electrochemical detection methods at 25 (umol/kg, sc). Format: functional. In short, it runs like this:
as §5

For series [10], the target named is T2, 5-hydroxytryptamine receptor 1A (Homo sapiens, UniProt P08908).
T2 sequence (P08908 whole entry): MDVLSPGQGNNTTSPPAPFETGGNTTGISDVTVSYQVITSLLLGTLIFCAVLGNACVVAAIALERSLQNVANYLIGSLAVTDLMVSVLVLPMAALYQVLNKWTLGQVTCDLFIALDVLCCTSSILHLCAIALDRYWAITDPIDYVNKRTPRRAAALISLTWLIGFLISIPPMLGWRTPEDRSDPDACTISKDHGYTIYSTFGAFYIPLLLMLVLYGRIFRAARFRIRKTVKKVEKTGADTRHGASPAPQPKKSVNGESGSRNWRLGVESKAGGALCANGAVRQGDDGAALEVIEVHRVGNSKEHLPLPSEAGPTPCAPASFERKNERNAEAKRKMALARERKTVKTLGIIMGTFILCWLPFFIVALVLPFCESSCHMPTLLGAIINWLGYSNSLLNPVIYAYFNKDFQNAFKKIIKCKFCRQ
Description: Compound was tested for binding affinity against cloned human 5-hydroxytryptamine 1A receptor expressed in CHO-K1 cells. In kind it is cell-based. In short, it runs like this:
(§6)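 CHO cell membranes expressing cloned human 5-HT1A, 5-HT1Dα or 5-HT1Dβ receptors, or rat D2 receptors (20-60 µg protein). Buffers at pH 7.4: 50 mM Tris/5 mM MgCl2 (5-HT1A); the same with 0.1% ascorbic acid (5-HT1D); 20 mM HEPES/10 mM MgSO4 (D2). Nonspecific binding defined with lisuride, serotonin and haloperidol respectively. 11 concentrations in duplicate, 1 h at room temperature (5-HT1D protected from light), filtration.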

In series [11] the target is T1, 5-hydroxytryptamine receptor 1D. Nature of the series: Ratio of receptor binding affinities of 5-hydroxytryptamine 1D receptor alpha vs 5-hydroxytryptamine 1D receptor beta.
Target sequence in this assay (P28221 whole entry): as the sequence (P28221 whole entry) above
Series [12] shares this target. Nature of the series: Compound was tested for binding affinity against human 5-hydroxytryptamine 1D receptor alpha clones expressed in human embryonic kidney (HEK 293) cells line. Format: cell-based, HEK293. A digest of the protocol:
as §1
Target sequence in this assay (P28221 whole entry): as above

In series [13] the target is T3, 5-hydroxytryptamine receptor 1B (Homo sapiens, UniProt P28222). Nature of the series: Compound was tested for binding affinity against human 5-hydroxytryptamine 1D receptor beta clones expressed in human embryonic kidney (HEK 293) cells line. In kind it is cell-based, HEK293. In short, it runs like this:
as §1

Series [14] has as its target T1, 5-hydroxytryptamine receptor 1D. The description is as §2. Format: cell-based. In short, it runs like this: as §6
The source holds these as a separate data set.
Target sequence in this assay (P28221 whole entry): as above

Series [15] relates to Cavia porcellus. Nature of the series: The level of 5-HIAA(prefrontal cortex) measured by means of HPCL with electrochemical detection methods at 12.5 (umol/kg, sc). In kind it is functional. A digest of the protocol:
as §5

Series [16] concerns Cavia porcellus. Nature of the series: The level of 5-HIAA (prefrontal cortex) measured by means of HPCL with electrochemical detection methods at 50(umol/kg, sc). Format: functional. A digest of the protocol: as §5
Series [17] has as its target T3, 5-hydroxytryptamine receptor 1B. Nature of the series: Compound was tested for binding affinity against cloned human 5-hydroxytryptamine 1D receptor beta expressed in CHO-K1 cells. In kind it is cell-based.
The test system of series [18] is Cavia porcellus. Nature of the series: Effect of 12.5 (umol/kg, sc) compound on guinea pig rectal temperature (Hypothermia). Format: functional. A digest of the protocol: as §4
Series [19] deals with Cavia porcellus. Description: The level of 5-HT (prefrontal cortex) measured by means of HPCL with electrochemical detection methods at 50(umol/kg, sc). In kind it is functional. In short, it runs like this:
as §5

The subject of series [20] is Cavia porcellus. Nature of the series: The level of 5-HIAA (hypothalamus) measured by means of HPCL with electrochemical detection methods at 50(umol/kg, sc). In kind it is functional. A digest of the protocol: as §5
The subject of series [21] is Cavia porcellus. Description: Effect of 50(umol/kg, sc) compound on guinea pig rectal temperature (Hypothermia). In kind it is functional. A digest of the protocol:
as §4

The test system of series [22] is Rattus norvegicus. Nature of the series: 5-HTP accumulation in Rat brain striatum when Reserpine given 24 hr before decapitation & 45 & 30 min before 10 umol/kg test drug. Format: functional. In short, it runs like this: (§7)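 Rats reserpinized (5 mg/kg ip) 24 h before test compound (10 µmol/kg sc in saline, 1.0 mL/kg). NSD 1015 (100 mg/kg) given 15 min after test compound; decapitation 30 min later. Regions stored at -70 °C, homogenized in TCA, supernatant analysed by HPLC-electrochemical detection. Output is 5-HTP in µg/g wet tissue, mean ± SEM (striatum n=8, others n=4); one-way ANOVA with post hoc t-test.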

The test system of series [23] is Rattus norvegicus. Nature of the series: 5-HTP accumulation in Rat brain accumbens when Reserpine given 24 hr before decapitation & 45 & 30 min before 10 umol/kg test drug. In kind it is functional. A digest of the protocol: as §7
Series [24] deals with Rattus norvegicus. Description: 5-HTP accumulation in Rat brain frontal cortex when Reserpine given 24 hr before decapitation & 45 & 30 min before 10 umol/kg test drug. In kind it is functional. In short, it runs like this:
as §7

The test system of series [25] is Cavia porcellus. Nature of the series: The level of 5-HIAA (hypothalamus) measured by means of HPCL with electrochemical detection methods at 12.5 (umol/kg, sc). Format: functional. In short, it runs like this: as §5
Series [26] concerns Cavia porcellus. Description: The level of 5-HT (hypothalamus) measured by means of HPCL with electrochemical detection methods at 50(umol/kg, sc). Format: functional. In short, it runs like this: as §5
Series [27] relates to Cavia porcellus. Description: The level of 5-HT (prefrontal cortex) measured by means of HPCL with electrochemical detection methods at 12.5 (umol/kg, sc). In kind it is functional. A digest of the protocol: as §5
Series [28] relates to Cavia porcellus. Description: The level of 5-HT (hypothalamus) measured by means of HPCL with electrochemical detection methods at 12.5 (umol/kg, sc). Format: functional. A digest of the protocol:
as §5

The subject of series [29] is Rattus norvegicus. Nature of the series: 5-HTP accumulation in Rat brain hippocampus when Reserpine given 24 hr before decapitation & 45 & 30 min before 10 umol/kg test drug. Format: functional. In short, it runs like this:
as §7

T3 sequence (P28222 whole entry): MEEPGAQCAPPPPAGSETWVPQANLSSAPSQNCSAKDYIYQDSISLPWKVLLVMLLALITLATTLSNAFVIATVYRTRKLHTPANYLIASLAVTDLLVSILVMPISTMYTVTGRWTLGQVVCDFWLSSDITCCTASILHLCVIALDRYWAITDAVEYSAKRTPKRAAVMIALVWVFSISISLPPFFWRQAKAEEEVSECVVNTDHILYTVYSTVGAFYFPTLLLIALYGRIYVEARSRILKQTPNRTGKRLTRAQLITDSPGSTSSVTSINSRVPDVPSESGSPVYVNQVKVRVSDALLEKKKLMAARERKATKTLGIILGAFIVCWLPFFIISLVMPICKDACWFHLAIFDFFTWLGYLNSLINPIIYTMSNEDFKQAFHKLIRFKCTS

For `CCN(CC)CCc1c[nH]c2ccc(O)cc12`, the logD in series [1] was determined as 0.28. The IC50 in [2] and in series [3] was 77 nM each time.
Consider `CN(C)CCc1c[nH]c2ccc(OCc3ccccc3)cc12`, for which, in series [1], the logD came to 2.28. The IC50 amounted to 25 nM in series [2] and 76 nM in series [3].
`CNS(=O)(=O)Cc1ccc2[nH]cc(CCN(C)C)c2c1`: the Others is -0.14 in [4]; 133% in series [6]; 122% in [7]; 129% in [8]; 119% in [9]. In addition, the inhibition constant Ki in series [5] was above 218 nM.
With `CCN(CC)CCc1c[nH]c2ccc(OS(=O)(=O)C(F)(F)F)cc12`, the Ki came to 27 nM in series [10], 637 nM in [5], 12 nM in [14] and 171 nM in series [3]. In series [1], this molecule gave a log distribution coefficient (logD) of 1.31. Further, the Ratio in [11] is 14.3. Besides, the IC50 came out at 21 nM in series [12] and 530 nM in series [13].
For `CN(C)CCc1c[nH]c2ccc(OS(=O)(=O)C(F)(F)F)cc12`, the Ki was determined as 40 nM in series [10], 538 nM in series [5], 32 nM in series [17] and 3.2 nM in series [14]. In addition, the Others is listed as 59% in series [15]; 46% in series [16]; -1.7 in series [18]; 129% in series [19]; 54% in series [20]; -1.72 in [21]. Also, the Others in [25] is 66%; in series [26], 123%; in series [27], 104%; in series [28] it was 97%. This molecule also gave a logD in series [1] of 1.41. In addition, the Ratio in [11] came to 10. For the same molecule, the figures for the concentration for half-maximal inhibition (IC50) in series [12] and in series [13] were 8.4 nM and 98 nM, respectively. Further, the 5-HTP accumulation in series [22] stood at 0.28 µg/g; in [23], 0.4 µg/g; in [24] it was 0.37 µg/g; in series [29], 0.28 µg/g. For the same molecule, the Accumulation in series [22] is on record as 75.7%; in [23], 81.6%; in series [24], 78.8%; in [29] it was 100%.
As to `NCCc1c[nH]c2ccc(OS(=O)(=O)C(F)(F)F)cc12`, the inhibition constant Ki in series [10] was 18 nM; in series [5], 658 nM; in series [17], 14 nM; in series [14], 2.8 nM. For the same molecule, the logD in series [1] was -0.24. In addition, the Ratio in series [11] was found to be 5.

For orientation: logD means lipophilicity at a set pH, counting ionised and neutral species. One may read the IC50 as the concentration that gives 50% inhibition. A higher IC50 goes with lower potency. Usually Ki stands for the dissociation constant of the complex between target and ligand, obtained from inhibition or displacement. Lower therefore signals a stronger hold on the target.
